The values below come from ChEMBL document CHEMBL4706714 (Bioorg Med Chem, 2021).

The source made the active and inactive calls. The rule behind the calls is not given here.

A short description of test [1]: Cytotoxicity against Chinese Hamster MTXRII-OuaR2-4 R2 cells assessed as reduction in cell proliferation after 96 hrs by CellTiter-blue assay. The test is classed as cell-based. Conditions: Cricetulus griseus, R2, 96 h.
The test system of test [2] is IGROV-1. Description: Antiproliferative activity against human IGROV1 cells assessed as reduction in cell viability after 96 hrs by CellTiter-blue assay. The test is classed as functional, cell-based. To be noted: IGROV-1, 96 h.
The nature of test [3]: Inhibition of human full length N-terminal His-tagged GARFTase expressed in Chinese Hamster MTXRII-OuaR2-4 R2 cells assessed as reduction in THF formation using 10-CHOTHF as substrate by spectrophotometric method.
Test [4] addresses T1, Bifunctional purine biosynthesis protein ATIC (Homo sapiens, UniProt P31939). Description: Inhibition of human full length N-terminal His-tagged ATIC expressed in Chinese Hamster MTXRII-OuaR2-4 R2 cells assessed as reduction in THF formation using 10-CHOTHF as substrate by spectrophotometric method.
Target sequence in this assay (P31939 whole entry): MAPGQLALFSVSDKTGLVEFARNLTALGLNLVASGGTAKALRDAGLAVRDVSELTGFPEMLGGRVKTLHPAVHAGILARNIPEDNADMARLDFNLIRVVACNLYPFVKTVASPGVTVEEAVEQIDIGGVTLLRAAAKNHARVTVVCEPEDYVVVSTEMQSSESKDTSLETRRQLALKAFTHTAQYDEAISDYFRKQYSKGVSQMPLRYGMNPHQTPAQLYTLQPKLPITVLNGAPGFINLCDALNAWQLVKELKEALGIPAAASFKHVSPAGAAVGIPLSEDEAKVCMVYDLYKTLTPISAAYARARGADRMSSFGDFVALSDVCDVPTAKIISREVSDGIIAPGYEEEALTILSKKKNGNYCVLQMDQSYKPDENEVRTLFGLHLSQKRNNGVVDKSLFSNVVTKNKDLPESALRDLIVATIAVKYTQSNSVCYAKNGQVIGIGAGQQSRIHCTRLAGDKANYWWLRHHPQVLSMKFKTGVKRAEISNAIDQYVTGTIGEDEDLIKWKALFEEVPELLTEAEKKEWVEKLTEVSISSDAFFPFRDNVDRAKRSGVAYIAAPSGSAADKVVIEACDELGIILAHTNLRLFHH
Test [5] concerns KB. Description: Antiproliferative activity against human KB cells assessed as reduction in cell viability after 96 hrs in presence of adenosine by CellTiter-blue assay. In kind it is functional, cell-based. In outline:
(§1)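 KB cells, 4000 cells/well, in folate-free RPMI 1640 with 10% dialyzed FBS and 2 nM leucovorin. A range of drug concentrations was co-incubated with adenosine (60 μM) or thymidine (10 μM) for 96 h at 37 °C. Proliferation was read by CellTiter-blue fluorescence. Data are representative of at least triplicate experiments.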

For test [6], the system named is KB. Description: Antiproliferative activity against human KB cells assessed as reduction in cell viability after 96 hrs in presence of folic acid by CellTiter-blue assay. In kind it is functional, cell-based. In outline: (§2)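 Cells grown in folate-free RPMI with 10% dialyzed FBS, 2 nM leucovorin, 2 mM L-glutamine; 2500–5000 cells/well, inhibitors 0–1000 nM, with 200 nM folic acid added in parallel wells to block FR uptake.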
A general note: Alamar Blue is a resazurin reagent that responds to reducing activity.

The subject of test [7] is KB. Description: Antiproliferative activity against human KB cells assessed as reduction in cell viability after 96 hrs in presence of thymidine by CellTiter-blue assay. The test is classed as functional, cell-based. The gist of the method: as §1
Test [8] relates to KB. Description: Antiproliferative activity against human KB cells assessed as reduction in cell viability after 96 hrs by CellTiter-blue assay. In kind it is functional, cell-based.
Test [9] has as its system IGROV-1. Description: Antiproliferative activity against human IGROV1 cells assessed as reduction in cell viability after 96 hrs in presence of folic acid by CellTiter-blue assay. The test is classed as functional, cell-based. Conditions: IGROV-1, 96 h. In outline: as §2
The nature of test [10]: Inhibition of de nova purine biosynthesis in human IGROV1 assessed as decrease in ATP level at 1 uM after 48 hrs by LC-MS/MS analysis relative to control. Conditions: IGROV-1. In kind it is functional. The gist of the method:
(§3)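 NCI-IGROV1 ovarian cells in folate-free RPMI, 10% FBS, 2 mM L-glutamine, five replicate dishes, adhered 24 h; medium replaced and 1 μM inhibitor or DMSO vehicle added for 48 h. Extracted metabolites measured by reverse-phase LC-MS, negative ion mode, identified by exact mass and retention time against standards; normalized to cell protein; expressed relative to vehicle control.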

Test [11] concerns the target Folate receptor alpha (Homo sapiens) (UniProt P15328). The experiment in a line: Displacement of [3H]-folic acid from human FRalpha expressed in Chinese Hamster MTXRII-OuaR2-4 R2 cells after 15 mins by liquid scintillation counting method. In kind it is cell-based. In outline: (§4)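 RT16 (FRα) or D4 (FRβ) CHO transfectants, 1 × 10^6 cells, adhered 24 h; washed at 4 °C with DPBS, pH 3.5 acetate buffer to strip bound folate, then HBS pH 7.4. Incubated 15 min at 0 °C with 50 nM [3H]folic acid plus competitor 0–1 μM; bound label per mg protein (Folin-phenol).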
Background: Displacement assays read how much labelled ligand stays bound in the presence of the test substance.

Test [12] deals with IGROV-1. Description: Inhibition of GARFTase in human IGROV1 assessed as decrease in fGAR level at 1 uM after 48 hrs by LC-MS/MS analysis relative to control. The gist of the method: as §3
A short description of test [13]: Inhibition of de nova purine biosynthesis in human IGROV1 assessed as decrease in ADP level at 1 uM after 48 hrs by LC-MS/MS analysis relative to control. The test is classed as functional. Conditions: IGROV-1. In outline:
as §3

Test [14] is described as follows: Inhibition of de nova purine biosynthesis in human IGROV1 assessed as decrease in IMP level at 1 uM after 48 hrs by LC-MS/MS analysis relative to control. In kind it is functional. Conditions: IGROV-1. The gist of the method:
as §3

Test [15] addresses Folate receptor beta (Homo sapiens) (UniProt P14207). The experiment in a line: Displacement of [3H]-folic acid from human FRbeta expressed in Chinese Hamster MTXRII-OuaR2-4 R2 cells after 15 mins by liquid scintillation counting method. The test is classed as cell-based. In outline: as §4
Test [16] has as its system IGROV-1. Description: Inhibition of de nova purine biosynthesis in human IGROV1 assessed as decrease in AMP level at 1 uM after 48 hrs by LC-MS/MS analysis. The test is classed as functional. The gist of the method:
as §3

The test system of test [17] is IGROV-1. Description: Inhibition of GARFTase in human IGROV1 assessed as increase in GAR level at 1 uM after 48 hrs by LC-MS/MS analysis. The gist of the method: as §3
Test [18] has as its target T1, Bifunctional purine biosynthesis protein ATIC. Description: Inhibition of AICARFTase in human IGROV1 assessed as decrease in ZMP level at 1 uM after 48 hrs by LC-MS/MS analysis relative to control. To be noted: IGROV-1. In outline:
as §3
Target sequence in this assay (P31939 whole entry, looked up): as the sequence (P31939 whole entry) above

Chain of Folate receptor alpha (Homo sapiens) (P15328 25-234 limits assumed): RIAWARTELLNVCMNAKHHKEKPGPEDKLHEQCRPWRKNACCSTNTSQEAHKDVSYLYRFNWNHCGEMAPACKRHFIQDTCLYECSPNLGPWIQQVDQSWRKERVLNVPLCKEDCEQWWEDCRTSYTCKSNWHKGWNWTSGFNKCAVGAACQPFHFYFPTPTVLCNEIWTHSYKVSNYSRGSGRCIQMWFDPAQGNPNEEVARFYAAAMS
Chain of Folate receptor beta (Homo sapiens) (P14207 17-230 limits assumed): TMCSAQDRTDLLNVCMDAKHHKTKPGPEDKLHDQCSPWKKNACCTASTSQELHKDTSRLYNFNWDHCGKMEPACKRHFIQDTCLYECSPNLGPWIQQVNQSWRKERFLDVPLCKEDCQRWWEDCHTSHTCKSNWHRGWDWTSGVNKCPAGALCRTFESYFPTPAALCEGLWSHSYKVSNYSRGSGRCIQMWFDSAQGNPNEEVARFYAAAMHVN

One may read the IC50 as the concentration at which inhibition is half-maximal. A word on the Ki: it is a measure of affinity in units of concentration, obtained from inhibition or displacement. Consider `Nc1nc2sc(CCCc3cc(C(=O)N[C@@H](CCC(=O)O)C(=O)O)cs3)cc2c(=O)[nH]1`, for which the IC50 in [1] is greater than 1000 nM; in test [2], 26 nM; in test [6], greater than 1000 nM; in test [8], 1.82 nM; in test [9], greater than 1000 nM. Besides, the inhibition constant (Ki) in [3] was 910 nM; in test [4], 8370 nM. In addition, in test [5], the outcome was inactive. In addition, the result in test [7] was Active.

For orientation: inhibition means how much of the control response was suppressed. Regarding `Nc1nc2sc(CCCCc3ccc(C(=O)N[C@@H](CCC(=O)O)C(=O)O)s3)cc2c(=O)[nH]1`, the inhibition at 1 µM in test [10] was determined as 75%; in test [13] it was 60%; in test [14], 60%. The IC50 in test [1] is greater than 1000 nM; in test [2], 10.1 nM; in test [6], greater than 1000 nM; in [8] it was 2.1 nM; in [9], greater than 1000 nM. Moreover, the Activity in [11] was found to be 89%; in test [15], 60%. Further, the Ki is 1360 nM in test [3] and 5150 nM in [4]. Besides, the inhibition in test [12] is 50%. Besides, the outcome in [5] was inactive. In addition, in test [7], the outcome was Active. Further, the inhibition result in [16] and in [18] was “Active” in each case. The fold change (FC) in [17] was 150.

With `Nc1nc2sc(CCCCc3ccc(C(=O)N[C@@H](CCC(=O)O)C(=O)O)o3)cc2c(=O)[nH]1`, the half-maximal inhibitory concentration (IC50) is greater than 1000 nM in test [1]; greater than 1000 nM in test [2]; greater than 1000 nM in test [6]; 7.9 nM in [8]; greater than 1000 nM in [9]. Further, the Activity is 89% in [11] and 60% in test [15]. In addition, the Ki was found to be 10700 nM in test [3] and 24700 nM in test [4]. Further, the outcome in test [5] was inactive. Moreover, in [7], the result was Active.

Consider `Nc1nc2[nH]cc(CCc3ccc(C(=O)N[C@@H](CCC(=O)O)C(=O)O)cc3)c2c(=O)[nH]1` [PEMETREXED], for which, in test [3], the Ki was greater than 150000 nM.

`Nc1nc2sc(CCCCc3ccc(C(=O)N[C@@H](CCC(=O)O)C(=O)O)cc3)cc2c(=O)[nH]1`: the IC50 in [1], in [6] and in test [9] was greater than 1000 nM throughout. Further, in [4], the Ki was 9480 nM. In addition, the outcome in test [5] was inactive. Further, the result in test [7] was Active.

For the compound `Nc1nc2[nH]c(CCCc3ccc(C(=O)N[C@@H](CCC(=O)O)C(=O)O)s3)cc2c(=O)[nH]1`, the inhibition at 1 µM in [10] is 75%; in [13], 60%; in test [14], 60%. Further, the inhibition stood at 99% in [12] and 50% in [18]. Besides, the inhibition result in test [16] is “Active”. In addition, the fold change (FC) in [17] came out at 150.

Take `Nc1nc2sc(CCCCc3csc(C(=O)N[C@@H](CCC(=O)O)C(=O)O)c3)cc2c(=O)[nH]1`: the IC50 in test [1] is greater than 1000 nM; in test [2], 108 nM; in test [6], greater than 1000 nM; in test [8], 6.85 nM; in test [9], greater than 1000 nM. In addition, the inhibition constant Ki in test [3] was greater than 150000 nM; in [4], 8030 nM. In [5], the outcome was inactive. The result in [7] was Active.

As to `Nc1nc2sc(CCCc3csc(C(=O)N[C@@H](CCC(=O)O)C(=O)O)c3)cc2c(=O)[nH]1`, the half-maximal inhibitory concentration (IC50) is greater than 1000 nM in [1]; 86.7 nM in [2]; greater than 1000 nM in test [6]; 1.48 nM in test [8]; greater than 1000 nM in test [9]. For the same compound, the inhibition constant Ki in [4] stood at 19800 nM. Further, the result in test [5] was inactive. Also, the result in test [7] was Active.

`Nc1nc2sc(CCCCc3cc(C(=O)N[C@@H](CCC(=O)O)C(=O)O)cs3)cc2c(=O)[nH]1`: the IC50 in test [1] was greater than 1000 nM; in [2], greater than 1000 nM; in [6], greater than 1000 nM; in [8], 4.74 nM; in [9] it was greater than 1000 nM. In addition, the Ki in test [3] was 150 nM; in test [4], 1070 nM. In addition, in test [5], the outcome was inactive. In test [7], the outcome was Active.

`Nc1nc2[nH]cc(CCCCc3ccc(C(=O)N[C@@H](CCC(=O)O)C(=O)O)cc3)c2c(=O)[nH]1`: the outcome in test [5] was inactive. Further, the outcome in test [7] was Active.

Turning to `Nc1nc2sc(CCCc3ccc(C(=O)N[C@@H](CCC(=O)O)C(=O)O)s3)cc2c(=O)[nH]1`, the inhibition at 1 µM came to 75% in test [10], 60% in test [13] and 60% in test [14]. For the same compound, the IC50 in test [1] is greater than 1000 nM; in [2], 54.1 nM; in [6], greater than 1000 nM; in test [8], 1.42 nM; in test [9], greater than 1000 nM. Further, the Activity was determined as 89% in test [11] and 60% in [15]. Besides, the figures for the Ki in [3] and in [4] were 8190 nM and 14500 nM, respectively. The inhibition in test [12] was 75%. Further, in [5], the result was inactive. Also, the outcome in test [7] was Active. Also, the inhibition entry in test [16] and in test [18] was “Active” each time. Also, the fold change (FC) in [17] came to 150.
